The list is not random: actives were taken first. Their share in the collection is about 2.1%.
GSIS activator: GLuc luminescence reporter in INS-1E cells, primary screen for activators of glucose-dependent secretion of insulin | INS-1E GLuc reporter insulin secretion, 2-3 h | activation, % at 16.6 µM | hit rate 0.61% among 370,000;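 active = lowest replicate activation of at least 40%, so every replicate reaches that level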;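 note: 0% = median of neutral control wells and 100% = median of IBMX positive control wells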
EWS-Fli block: EWS/Fli-driven NR0B1 reporter inhibitors, primary screen, A673 cells, NR0B1 luciferase, luminescence, MLPCN library; viability-normalised; inhibition, % at 12.6 µM; hit rate 0.67% among 350,000;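 active = mean inhibition of at least 50% after viability correction, with every replicate also passing that limit; inconclusive = mean reaches 50% but only one of two replicates passes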;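 note: firefly luciferase signal divided by Alamar Blue viability fluorescence both relative to DMSO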
XiGFP reactiv: activators of inactive X chromosome reactivation, primary screen, imaging, XiGFP fibroblasts, GFP high-content imaging, set 2. XiGFP mouse fibroblasts, % GFP-positive cells imaging, 3 d; cells co-treated with 5-aza-dC sensitizer; scaled so ellipticine positive control = 100%. activation, % at 7.58 µM. hit rate 0.055% among 360,000. AID 743238, 2013;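 active = mean normalized replicate activation at least 10% and every replicate at or above 10%; inconclusive = only one of the two criteria met; inactive = mean below 10% and not all replicates reach 10%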;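 note: 0% = median of on-plate neutral control wells and 100% = ellipticine 6 µM median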
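Assay system – SV40-immortalized XiGFP fibroblast cells, line 68-5-11 · Buffer or medium – DMEM supplemented with 5-aza-dC as sensitizing agent · Dosing – one concentration, pinned · Benchmarks – positive control ellipticine, 6 µM final · Times – 3 days compound exposure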
PGC1a acetyl inh: inhibitors of PGC1a acetylation signal, primary screen, cell-based, U2OS, AlphaScreen, inhibitor mode; hit rate 0.17% among 350,000; inhibition, % at 15.6 µM; AlphaScreen anti-acetyl-lysine; with virally co-expressed GCN5 acetyltransferase;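 active = every replicate shows inhibition of at least 40%; inconclusive = mean inhibition at least 40% but some replicate below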;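 note: 0% = neutral control wells and 100% = positive control wells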
PAX8 inh HTS: inhibitors of PAX8-driven TPO luciferase reporter, primary screen, RMG-I cells, single concentration | SteadyGlo, 24 h | inhibition, % at 12.6 µM | hit rate 1.2% among 360,000 | AID 652154, 2013;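 active = mean replicate inhibition at least 60% with every replicate also reaching 60%; inconclusive = only one of the two criteria is met; inactive = mean below 60% and not all replicates reaching 60%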;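 note: luciferase light reporting Pax8 driven TPO promoter activity; plate controls were median of neutral control wells for no effect and mitoxantrone controls for full effect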
AF4-AF9 inh: inhibitors of AF4 peptide binding to AF9, primary screen, biochemical, AlphaScreen, biotin-AF4 peptide, FLAG-AF9, single point; inhibition, % at 10 µM; hit rate 0.47% among 350,000;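 active = every replicate reaching a set inhibition limit, whatever the replicate mean, cut at about 25% in these data; inconclusive = mean inhibition reaches that limit but some replicates miss it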;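 note: 0% = plate neutral control median and 100% = total signal loss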
Target sequence (P42568 whole entry, looked up): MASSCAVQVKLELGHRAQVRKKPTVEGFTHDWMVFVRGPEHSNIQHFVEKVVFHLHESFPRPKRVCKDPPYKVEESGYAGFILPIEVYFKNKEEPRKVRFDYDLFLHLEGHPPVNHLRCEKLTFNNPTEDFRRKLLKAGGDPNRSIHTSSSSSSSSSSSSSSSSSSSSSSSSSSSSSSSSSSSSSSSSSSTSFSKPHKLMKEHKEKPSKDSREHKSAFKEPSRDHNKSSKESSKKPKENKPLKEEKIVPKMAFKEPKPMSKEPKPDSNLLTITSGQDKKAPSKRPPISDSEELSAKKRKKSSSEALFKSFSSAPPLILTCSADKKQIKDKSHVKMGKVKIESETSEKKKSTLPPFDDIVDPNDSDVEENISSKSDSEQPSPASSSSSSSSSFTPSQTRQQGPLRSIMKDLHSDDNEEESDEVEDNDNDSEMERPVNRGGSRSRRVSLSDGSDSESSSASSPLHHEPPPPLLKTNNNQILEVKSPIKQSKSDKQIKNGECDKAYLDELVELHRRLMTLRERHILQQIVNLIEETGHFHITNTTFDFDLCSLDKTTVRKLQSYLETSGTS
Numbers without * were called inactive; ? = inconclusive; / = not tested or not shown; ! = not confirmed by another sample.

SMILES | GSIS activator | EWS-Fli block | XiGFP reactiv | PGC1a acetyl inh | PAX8 inh HTS | AF4-AF9 inh
CC(C)NC(=O)N[C@@H]1C=C[C@H](CC(=O)O)O[C@@H]1CO | 4 | -3 | 0 | 15 | -11 | -1
CN1c2ccc(-c3cccc(C#N)c3)cc2[C@H]2[C@H](CCN2S(=O)(=O)c2ccccc2F)[C@H]1CO | -17 | 22 | 0 | 13 | 102* | 5
C[C@H](CO)N1C[C@H](C)[C@@H](CN(C)CC2CCCCC2)Oc2c(NC(=O)CCCCCC(=O)Nc3ccccc3N)cccc2C1=O | -10 | / | -1 | -14 | 81* | -8
C[C@H](CO)N1C[C@H](C)[C@H](CN(C)C(=O)Nc2cccc3ccccc23)OCCCC[C@H](C)Oc2ccc(N(C)C)cc2C1=O | -17 | 67* | 0 | -7 | -18 | /
COc1ccc(S(=O)(=O)N2CC[C@H]3[C@H](CO)Nc4ccc(C#Cc5cccnc5)cc4[C@H]32)cc1 | 2 | 2 | 0 | -12 | / | 7
CCCNC(=O)N[C@H]1CC[C@@H](CCn2cc(C3CC3)nn2)O[C@H]1CO | -9 | -6 | 0 | 4 | -7 | 2
Cc1cc(NC(=O)CSc2nc(-c3cccs3)cc(C(F)(F)F)n2)no1 | 5 | / | / | -3 | / | /
C[C@@H]1CCCCO[C@@H](CN(C)Cc2ccc(C(F)(F)F)cc2)[C@@H](C)CN([C@@H](C)CO)C(=O)c2cc(NC(=O)Nc3ccc(C(F)(F)F)cc3)ccc2O1 | 0 | -11 | 0 | 22 | 8 | /
CCn1c(SCC(=O)Nc2cc(C)on2)nc2sc3c(c2c1=O)CCCC3 | 8 | 0 | / | -6 | / | -2
C[C@H]1CN([C@@H](C)CO)S(=O)(=O)c2ccc(-c3cncnc3)cc2O[C@H]1CN(C)C(=O)Cc1ccccc1 | 5 | -2 | -1 | 3 | -16 | 7
C[C@H](CO)N1C[C@H](C)[C@H](CN(C)Cc2ccc(Oc3ccccc3)cc2)Oc2ccc(NC(=O)Nc3ccc4c(c3)OCO4)cc2CC1=O | -4 | 20 | 5 | -9 | / | 5
COC(=O)c1cc(=O)n(-c2ccc(F)cc2)c(=Nc2ccc(F)cc2)s1 | 21 | 15 | 0 | / | 53 | 27*
O=C(Nc1ccc(N2CCOCC2)cc1N1CCOCC1)c1ccc([N+](=O)[O-])cc1 | / | / | / | -13 | / | /
C[C@H](CO)N1C[C@H](C)[C@H](CN(C)C(=O)c2ccccc2)OCCCC[C@H](C)Oc2ccc(NC(=O)Nc3cccc4ccccc34)cc2C1=O | 0 | 5 | 0 | 7 | / | -3
CO[C@H]1CN(C)C(=O)c2cc(NC(=O)C3CC3)ccc2OC[C@H](C)N(C)C[C@H]1C | 10 | 1 | 0 | 13 | 5 | -1
COc1cc2c(cc1OC)/C(=C/c1ccc(Cl)cc1)C(=O)OC2 | 62* | / | 0 | / | -4 | 16
COc1ccc(S(=O)(=O)Nc2ccc3c(c2)C(=O)N([C@H](C)CO)C[C@@H](C)[C@H](CN(C)CC2CC2)O3)cc1 | -4 | 1 | 1 | 7 | / | -18
O=C(NC1CCCCC1)N1C[C@@H]2N[C@H](C1)C2c1ccc(-c2cccc(F)c2)cc1 (some centres undefined) | -6 | -8 | 0 | -8 | 63*! | -1
Cc1cc(=O)[nH]c(SCC(=O)c2ccccc2)c1C#N | 43* | / | / | -2 | / | /
COC(=O)C1CCN(C(=O)c2ccc(Cl)c(S(=O)(=O)NCc3cccnc3)c2)CC1 | / | / | / | -10 | / | /
Cc1cc(C)n(/C(=C\N(C)C)C(=O)c2cccc([N+](=O)[O-])c2)n1 | -18 | 5 | 0 | / | 9 | 51*
Cn1c(N=Nc2ccc(N3CCOCC3)cc2)[n+](C)c2ccccc21 | 4 | -26 | 0 | 3 | -19 | 58*
O=[N+]([O-])c1ccc(Sc2ccncn2)c([N+](=O)[O-])c1 | 84* | 33 | 2 | / | 105* | 2
CN1CCCC1CCNc1ccc2sc3ccccc3c(=O)c2c1 (centres undefined) | 12 | -39 | 9 | / | -67 | 26*
C[C@H](CO)N1C[C@H](C)[C@H](CN(C)S(=O)(=O)c2cccs2)Oc2c(NS(=O)(=O)c3ccc(F)cc3)cccc2C1=O | -3 | -1 | -1 | 9 | / | 2
SMILES | GSIS activator | EWS-Fli block | XiGFP reactiv | PGC1a acetyl inh | PAX8 inh HTS | AF4-AF9 inh
Cc1ccc(S(=O)(=O)N/N=C/c2c[nH]c3ccccc23)cc1 | -30 | 20 | 0 | 105* | 17 | 0
O=C1C=C(c2ccccc2)C[C@H](c2cccs2)[C@H]1n1nnc([N+](=O)[O-])n1 | -30 | / | 0 | / | 76* | /
CC(CCc1ccccc1)NC(=O)c1ccccc1 (centres undefined) | -5 | / | / | -4 | / | /
CC[C@@H]1C/C=C\C[C@H](c2ccccc2)NC(=O)CCC(=O)N1 | 9 | / | 0 | / | / | /
Cc1ccc(S(=O)(=O)N2CCCCC2)cc1NC(=O)Cc1c[nH]c2ccccc12 | 0 | 19 | 0 | / | 153* | 2
N#Cc1ccc(-c2ccc(C3[C@@H]4CN(C(=O)c5ccc6c(c5)OCO6)C[C@H]3N4)cc2)cc1 (some centres undefined) | 7 | -8 | 0 | -7 | 91*! | -5
Cc1ccc(S(=O)(=O)Nc2ccc3c(c2)C(=O)N([C@H](C)CO)C[C@H](C)[C@@H](CN(C)C(=O)Nc2cccc4ccccc24)OCCCC[C@H](C)O3)cc1 | 36 | 12 | 0 | -26 | 15 | -1
COc1ccc(/C=C2\SC(=O)N(CC(=O)Nc3cccc(C)c3)C2=O)cc1O | -11 | 72* | 0 | -6 | -11 | 0
COc1ccc(NC(=O)Nc2ccc3c(c2)CC(=O)N([C@H](C)CO)C[C@H](C)[C@@H](CN(C)Cc2ccc(C(F)(F)F)cc2)O3)cc1 | 5 | 14 | -1 | -18 | 67* | /
Cc1cccc(C)c1OCC(=O)OC/C(O)=C(\C#N)c1nc2ccccc2[nH]1 | / | 9 | 0 | -27 | 69* | 1
S=C(NCCCN1CCOCC1)N1CCN(c2nc(-c3ccc(Cl)cc3)cs2)CC1 | -3 | 28 | 0 | / | 39 | 33*
CCn1cc(C(=O)O)c(=O)c2cc(F)c(N3CCN(C(=S)NC(=O)c4cccc(C)c4)CC3)cc21 | 44* | 12 | 0 | 1 | 22 | -13
